A short description of series [1]: melting temperature; fluorescence melt of hairpins on a sequencing array, two-state fit, raised by 9.35 °C to match UV melts. As to conditions: sodium 0.088 M. The procedure, abridged: (§1)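 Folding enthalpy and melting temperature come from bootstrapped two-state fits to Cy3 fluorescence of library hairpins carrying annealed Cy3 and quencher oligos on a sequenced MiSeq flow cell. Imaging was done in 50 mM Na-HEPES pH 8.0, 25 mM NaCl, stepping by 2.5 °C up to 60 °C, and signals were normalised to pre-quench Cy3 and to control constructs. Results of four replicates were combined by inverse variance, and fitted temperatures were raised by 9.35 °C to match UV melts.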

Series [2] can be described thus: folding enthalpy; higher = less favourable; fluorescence melt of hairpins on a sequencing array, two-state fit. As to conditions: sodium 0.088 M. The procedure, abridged:
as §1

Turning to CGTACGGAAACGTAAACG ((((((....)))..))), the Tm in series [1] was 37.2 °C. For the same sequence, the folding enthalpy in series [2] is -17.3 kcal/mol.
In the case of CGTACGGAAACGTATACG ((((((....)))..))), the Tm in series [1] is 35.5 °C. Also, the folding enthalpy in series [2] is -17.6 kcal/mol.
Taken in the same sequence, the figures for CGTACGGAAACGTCCACG ((((((....)))..))) were 30.2 °C and -12.1 kcal/mol.
Taken in the same sequence, the figures for CGTACGGAAACGTGCACG ((((((....)))..))) were 36.2 °C and -14.5 kcal/mol.
Taken in the same sequence, the figures for CGTAGGCGGAAACGCACG (((..(((....)))))) were 42.1 °C and -15.1 kcal/mol.
CGTCAACGGAAACGTACG (((..(((....)))))): the Tm in series [1] was 35.6 °C. In addition, in series [2], the folding enthalpy is -11.4 kcal/mol.
On the same counts, the results for CGTCACGGAAACGTTACG (((.(((....))).))) are 45.3 °C and -31.2 kcal/mol.
With CGTCCCGGAAACGGAACG (((.(((....))).))), in series [1], the Tm was found to be 47.5 °C. Moreover, the folding enthalpy in series [2] is -26.3 kcal/mol.
Taken in the same sequence, the figures for CGTCCCGGAAACGGTACG (((.(((....))).))) were 47.2 °C and -29.1 kcal/mol.
For CGTCCGGAAACGGAGACG ((((((....)))..))), the Tm in series [1] was found to be 45.3 °C. In addition, the folding enthalpy in series [2] was -21.4 kcal/mol.
Taken in the same sequence, the figures for CGTCCGGAAACGGCACG ((((((....))).))) were 47.6 °C and -22.5 kcal/mol.
Taken in the same sequence, the figures for CGTCGCGGAAACGCCACG (((.(((....))).))) were 45.1 °C and -33.1 kcal/mol.
Taken in the same sequence, the figures for CGTCGCGGAAACGCTACG (((.(((....))).))) were 49.3 °C and -28.9 kcal/mol.
Consider CGTCTCGGAAACGAAACG (((.(((....))).))), for which, in series [1], the Tm is 38.5 °C. Besides, the folding enthalpy in series [2] was -32.4 kcal/mol.
On the same counts, the results for CGTCTGCGGAAACGCACG (((..(((....)))))) are 38.7 °C and -12.2 kcal/mol.
For the sequence CGTGAGAAATCACG (((((....))))), the Tm in series [1] was 50.8 °C. The folding enthalpy in series [2] was -25.8 kcal/mol.
Taken in the same sequence, the figures for CGTGAGCGGAAACGCACG (((..(((....)))))) were 45.9 °C and -22.2 kcal/mol.
On the same counts, the results for CGTGCCGGAAACGGAACG (((.(((....))).))) are 55.9 °C and -37.7 kcal/mol.
On the same counts, the results for CGTGCCGGAAACGGTACG (((.(((....))).))) are 60.3 °C and -32.4 kcal/mol.
CGTGCGGAAACGCATACG ((((((....)))..))): in series [1], the Tm turned out to be 44.9 °C. The folding enthalpy in series [2] was -15.4 kcal/mol.
On the same counts, the results for CGTGCGGAAACGCCAACG ((((((....)))..))) are 39.4 °C and -19.2 kcal/mol.
On the same counts, the results for CGTGCGGAAACGCCGACG ((((((....)))..))) are 44.5 °C and -15.6 kcal/mol.
Regarding CGTGCGGAAACGCGTACG ((((((....)))..))), the Tm in series [1] worked out at 48.6 °C. In addition, the folding enthalpy in series [2] was -26.1 kcal/mol.
On the same counts, the results for CGTGCGGAAACGCTCACG ((((((....)))..))) are 39.9 °C and -18.3 kcal/mol.
For CGTGCGGAAACGCTGACG ((((((....)))..))), in series [1], the Tm was found to be 42.5 °C. In addition, in series [2], the folding enthalpy is -21.2 kcal/mol.
Taken in the same sequence, the figures for CGTGGCCGGAAACGGACG (((..(((....)))))) were 44.2 °C and -10.8 kcal/mol.
As for CGTTACGGAAACGTACG (((.(((....)))))), the Tm in series [1] is 45.4 °C. Besides, the folding enthalpy in series [2] is -26.3 kcal/mol.
On the same counts, the results for CGTTAGAAATAACG (((((....))))) are 37 °C and -20.5 kcal/mol.
On the same counts, the results for CGTTCCGGAAACGGCACG (((.(((....))).))) are 48.5 °C and -34.9 kcal/mol.
On the same counts, the results for CGTTCCGGAAACGGGACG (((.(((....))).))) are 57.6 °C and -42.9 kcal/mol.
Take CGTTCCGGAAACGGTACG (((.(((....))).))): in series [1], the Tm was 50 °C. Moreover, the folding enthalpy in series [2] is -31.5 kcal/mol.
CGTTCGAAAGAACG (((((....))))): in series [1], the Tm worked out at 58.2 °C. Moreover, the folding enthalpy in series [2] is -30.6 kcal/mol.
Taken in the same sequence, the figures for CGTTCGGAAACGAATACG ((((((....)))..))) were 36.7 °C and -19.2 kcal/mol.
Turning to CGTTGCCGGAAACGGACG (((..(((....)))))), the Tm in series [1] came out at 44.3 °C. Moreover, the folding enthalpy in series [2] was -13.3 kcal/mol.
On the same counts, the results for CGTTGCGGAAACGCCACG (((.(((....))).))) are 49.5 °C and -29.8 kcal/mol.
Taken in the same sequence, the figures for CGTTTACGGAAACGTACG (((..(((....)))))) were 40.1 °C and -19.2 kcal/mol.
On the same counts, the results for CGTTTCCGGAAACGGACG (((..(((....)))))) are 49.3 °C and -17.1 kcal/mol.
With CGTTTCGGAAACGAGACG (((.(((....))).))), the Tm in series [1] turned out to be 49.1 °C. The folding enthalpy in series [2] was -24.9 kcal/mol.
Taken in the same sequence, the figures for CGTTTCGGAAACGATACG (((.(((....))).))) were 45.6 °C and -33.6 kcal/mol.
Take CTAGGGAAACCTAG (((((....))))): the Tm in series [1] is 39.4 °C. The folding enthalpy in series [2] is -17.2 kcal/mol.
Taken in the same sequence, the figures for CTCAGGAAACTGAG (((((....))))) were 46.3 °C and -22.6 kcal/mol.
Taken in the same sequence, the figures for CTCCTGAAAAGGAG (((((....))))) were 51.2 °C and -20.3 kcal/mol.
Taken in the same sequence, the figures for CTGATGAAAATCAG (((((....))))) were 43.4 °C and -22 kcal/mol.
Turning to CTGCGGAAACGCAG (((((....))))), the Tm in series [1] amounted to 61.8 °C. In series [2], the folding enthalpy is -31.6 kcal/mol.
Taken in the same sequence, the figures for CTTACGAAAGTAAG (((((....))))) were 49.2 °C and -19.3 kcal/mol.
Taken in the same sequence, the figures for GAAAAACGAAAGTTCTTC (((.(((....))).))) were 28.2 °C and -13.4 kcal/mol.
Taken in the same sequence, the figures for GAAAACCGAAAGGTCTTC (((.(((....))).))) were 35.8 °C and -18.9 kcal/mol.
GAAAACGAAAGTTGCTTC ((((((....)))..))): the Tm in series [1] is 33.1 °C. The folding enthalpy in series [2] is -19.8 kcal/mol.
Take GAAAAGCCGAAAGGCTTC (((..(((....)))))): the Tm in series [1] was 36.8 °C. In series [2], the folding enthalpy is -7.3 kcal/mol.
Taken in the same sequence, the figures for GAAAAGGCGAAAGCCTTC (((..(((....)))))) were 38.9 °C and -9.06 kcal/mol.
For GAAAAGGGAAACCTTTCC (.(((((....))))).), in series [1], the Tm came to 27.7 °C. Moreover, the folding enthalpy in series [2] is -13.9 kcal/mol.
Taken in the same sequence, the figures for GAAAATGAAAATTTTC ((((((....)))))) were 38.6 °C and -23.1 kcal/mol.
For GAAAATGGAAACATTTCC (.(((((....))))).), the Tm in series [1] stood at 28.6 °C. For the same sequence, in series [2], the folding enthalpy was -17 kcal/mol.
On the same counts, the results for GAAACAGAAATGTTTC ((((((....)))))) are 45.9 °C and -28.5 kcal/mol.
Taken in the same sequence, the figures for GAAACCCCGAAAGGGTTC (((..(((....)))))) were 35.7 °C and -14 kcal/mol.
On to GAAACCGAAAGGTGGTTC ((((((....)))..))), for which the Tm in series [1] is 32.3 °C. For the same sequence, the folding enthalpy in series [2] was -11.8 kcal/mol.
On the same counts, the results for GAAACCGAAAGGTTCTTC ((((((....)))..))) are 54.4 °C and -22.5 kcal/mol.
On the same counts, the results for GAAACCGAAAGGTTTTC ((((((....))).))) are 50.6 °C and -17.3 kcal/mol.
Taken in the same sequence, the figures for GAAACCGGAAACAGTTTC (((((.(....).))))) were 30.8 °C and -25 kcal/mol.
In the case of GAAACCGGAAACGATTTC ((((.((....)).)))), the Tm in series [1] was determined as 34 °C. Moreover, in series [2], the folding enthalpy is -28.9 kcal/mol.
Regarding GAAACCGGAAACGGTTTC (((((((....))))))), in series [1], the Tm turned out to be 65.7 °C. For the same sequence, the folding enthalpy in series [2] is -39 kcal/mol.
On the same counts, the results for GAAACGGGAAACTGTTTC (((((.(....).))))) are 44.9 °C and -27.5 kcal/mol.
With GAAACTGAAAAGTTTC ((((((....)))))), in series [1], the Tm came to 50.4 °C. For the same sequence, the folding enthalpy in series [2] is -31.5 kcal/mol.
Taken in the same sequence, the figures for GAAAGACGAAAGTCCTTC (((.(((....))).))) were 32.8 °C and -15.6 kcal/mol.
Taken in the same sequence, the figures for GAAAGAGCGAAAGCTTTC (((..(((....)))))) were 32.5 °C and -13.8 kcal/mol.
Regarding GAAAGCCCGAAAGGGTTC (((..(((....)))))), the Tm in series [1] came to 27.9 °C. Moreover, the folding enthalpy in series [2] is -10.6 kcal/mol.
Taken in the same sequence, the figures for GAAAGCGAAAGCTGTTTC ((((((....)))..))) were 32 °C and -9.68 kcal/mol.
With GAAAGCGAAAGCTTGTTC ((((((....)))..))), the Tm in series [1] amounted to 36.8 °C. Also, the folding enthalpy in series [2] was -12.5 kcal/mol.
With GAAAGCGGAAACGTTTTC ((((.((....)).)))), the Tm in series [1] is 42.4 °C. For the same sequence, the folding enthalpy in series [2] is -30.5 kcal/mol.
On the same counts, the results for GAAAGGAAACTTTC (((((....))))) are 30.4 °C and -16.9 kcal/mol.
Taken in the same sequence, the figures for GAAAGGGCGAAAGCCTTC (((..(((....)))))) were 24.8 °C and -9.82 kcal/mol.
Turning to GAAAGGGGAAACCCTCTC ((.((((....)))).)), the Tm in series [1] stood at 26.8 °C. The folding enthalpy in series [2] was -17.3 kcal/mol.
GAAAGTGGAAACGCTTTC (((((.(....).))))): in series [1], the Tm turned out to be 44.2 °C. Also, the folding enthalpy in series [2] is -27.6 kcal/mol.
On the same counts, the results for GAAATACGAAAGTACTTC (((.(((....))).))) are 29.5 °C and -15.7 kcal/mol.
